{
  "source": "paper PMC4377730",
  "about": "(Theranostics, 2015)",
  "assay": "[18F]FDG-PET in patients",
  "type": "in vivo, human",
  "method_in_brief": "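Patients fasted 6 h, and blood glucose was checked just before injection to be below 150 mg/dL. They received 300-500 MBq [18F]FDG, with PET/CT started 90 min p.i. at 2 min per bed position. A low-dose CT (120 […], 20 mAs) in shallow inspiration provided attenuation correction. Emission data were corrected for randoms, dead time, scatter and attenuation. Read-outs were SUVmean/SUVmax.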",
  "key": {"[1]": {"settings": "NSCLC lesion, patient with T-cell lymphoma and NSCLC"}, "[2]": {"settings": "bone marrow (BM), patient with multiple myeloma"}, "[3]": {"settings": "hottest lesion in the 5th rib left, patient with multiple myeloma"}, "[4]": {"settings": "lymphoma lesion, patient with T-cell lymphoma and NSCLC"}, "[5]": {"settings": "nodal lesions, patient with chronic lymphocytic leukemia and suspected transformation into aggressive B-cell lymphoma"}},
  "data": [
    {"smiles": "O=C[C@H]([18F])[C@@H](O)[C@H](O)[C@H](O)CO", "note": "[[^18F]FDG, 2-[^18F]Fluoro-2-desoxyglucose]", "values": [
      {"measurement": "SUVmax", "setting": "[1]", "value": 38.57},
      {"measurement": "SUVmean", "setting": "[1]", "value": 26.36},
      {"measurement": "SUVmax", "setting": "[2]", "value": 6.24},
      {"measurement": "SUVmean", "setting": "[2]", "value": 3.77},
      {"measurement": "SUVmax", "setting": "[3]", "value": 8.06},
      {"measurement": "SUVmean", "setting": "[3]", "value": 5.23},
      {"measurement": "SUVmax", "setting": "[4]", "value": 50.91},
      {"measurement": "SUVmean", "setting": "[4]", "value": 29.82},
      {"measurement": "SUVmax", "setting": "[5]", "value": 5.94},
      {"measurement": "SUVmean", "setting": "[5]", "value": 3.66}
    ]}
  ]
}
